{
  "source": "paper PMC2289653",
  "about": "(The Journal of Cell Biology, 1992)",
  "key": {"myristyl transferase": {"system": "myristyl transferase", "test": "Efficiency of myristylation on translation in reticulocyte lysate", "assay_type": "biochemical", "details": "rabbit reticulocyte lysate; densitometry; normalized to pp60v-src = 1; Table II", "summary_of_the_method": "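Constructs translated in rabbit reticulocyte lysate for 90 min at 30°C, with either 0.4 µCi/µl [35S]methionine or 0.7 µCi/µl [3H]myristic acid. Products resolved by SDS gel; myristate-to-methionine incorporation ratio expressed relative to wild-type.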"}, "[1]": {"system": "plasma membrane-enriched fractions (P100) from vole cells; membrane-bound src receptor", "test": "In vitro membrane binding of in vitro translated src proteins", "details": "for decrease in membrane-binding capacity versus wild type: P100 membranes from normal vole cells, average of three experiments, Fig. 5"}, "[2]": {"system": "kin-src binding to plasma membranes (src receptor)", "test": "Competition of kin-src membrane binding by peptides or polypeptides", "design": "species or system vole", "summary_of_the_method": "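[35S]methionine-labelled chimera translated in rabbit reticulocyte lysate (90 min, 30°C; Triton X-100 0.075% final), then incubated 30 min at 20°C with 1T cell P100 membranes with increasing myristylated peptide. Also tested: 8-mer at 92 µM, 15-mer at 58 µM, or in vitro translated competitor polypeptide. Pellets at 100,000 g; gel slices counted. Pellet without membranes subtracted; untreated membranes set to 100%.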"}, "[3]": {"system": "pp60v-src binding to plasma membranes (src receptor)", "details": "previous experiments; ref Resh, 1989; cited from earlier work"}, "[4]": {"system": "pp60v-src binding to plasma membranes (src receptor)", "test": "Competition of pp60v-src membrane binding by peptides or polypeptides", "design": "species or system vole", "summary_of_the_method": "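1T cell P100 membranes incubated with [35S]methionine-labelled, reticulocyte-lysate-translated protein plus increasing myristylated N-terminal peptides, including Lys→Asn or Arg variants. Nonmyristylated peptide served as control. Incubation 30 min at 20°C, then ultracentrifugation at 100,000 g. Gel slices counted by scintillation. Pellet without membranes subtracted; binding to untreated membranes normalised to 100%.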"}, "[5]": {"system": "del 15-263 binding to vole cell membranes (P100)", "test": "Competition of del 15-263 membrane binding by MGYsrc peptide", "summary_of_the_method": "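In vitro translated [35S]methionine-labelled deletion mutant (rabbit reticulocyte lysate) incubated with vole P100 membranes with increasing myristylated src peptide. Binding quantitated by gel slice scintillation counting, pellet without membranes subtracted, untreated membranes set to 100%. In parallel, membranes were incubated 15 min at 20°C with 4 × 10^5 c.p.m. 125I-peptide, then 15 min with BS3 crosslinker, in the presence of increasing unlabelled peptide. After 100,000 g reisolation, SDS gel, and gamma counting of the excised band.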"}, "NIH3T3 cells [6]": {"system": "NIH3T3 cells", "test": "Subcellular fractionation and immunofluorescence of G418-resistant NIH3T3 clones", "assay_type": "cell-based", "details": "for Percent association with cell fraction P1 / Percent association with cell fraction P100: percentage of total src kinase activity; for Percent association with cell fraction P1: 1,000-g pellet; for Percent association with cell fraction P100: 100,000-g pellet", "summary_of_the_method": "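G418-resistant NIH3T3 clones (retroviral transfer) labelled 1 h with 50 µCi/ml [35S]methionine. Cells lysed by hypotonic Dounce homogenisation and spun into a 1,000 g pellet (P1), a 100,000 g pellet (P100) and S100. Fractions adjusted to kinase buffer, immunoprecipitated with anti-p60 serum, and subjected to in vitro kinase assay. Analysed by SDS-PAGE and scintillation counting; each fraction given as percent of total kinase activity.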"}, "NIH3T3 cells [7]": {"system": "NIH3T3 cells", "test": "Transformation: morphology and growth in soft agar", "assay_type": "cell-based", "summary_of_the_method": "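NIH3T3 cells transduced with PLJ retroviral vector carrying src or chimera, or with vector alone. G418-resistant clones expanded, then morphology examined by phase-contrast microscopy. Growth in soft agar scored +/− per clone.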"}, "[8]": {"details": "peptide at 340 μM, 1T cell P100 membranes, Fig. 2"}},
  "data": [
    {"substance": "v-src N5+9: mutant of v-src in which both lysines 5 and 9 were converted to asparagine", "values": [
      {"measurement": "Relative incorporation [3H]myristate/[35S]methionine", "setting": "myristyl transferase", "result": 0.93},
      {"measurement": "decrease in membrane-binding capacity versus wild type", "setting": "[1]", "result": "~ 60%"}
    ]},
    {"substance": "GNAAAAKKY [8 mer]", "values": [
      {"measurement": "inhibition of membrane binding of kin-src", "setting": "[2]; peptide at 92 μM", "result": 35, "unit": "%"},
      {"measurement": "inhibition of pp60v-src binding", "setting": "[3]", "result": "failed to detect inhibition"}
    ]},
    {"substance": "v-src N5: mutant of v-src in which lysine 5 has been converted to asparagine", "values": [
      {"measurement": "Relative incorporation [3H]myristate/[35S]methionine", "setting": "myristyl transferase", "result": 0.99},
      {"measurement": "decrease in membrane-binding capacity versus wild type", "setting": "[1]", "result": 30, "unit": "%"}
    ]},
    {"substance": "GSSKSKPKDPSY [MGYsrc]", "values": [
      {"measurement": "kin-src polypeptide released from the membrane by MGYsrc", "setting": "[2]; from the shape of the binding curve in Fig. 2", "result": "~75", "unit": "%"},
      {"measurement": "maximum inhibition of pp60v-src binding", "setting": "[4]; competition never complete, on average, Figs. 2 and 4", "result": "50-60%"},
      {"measurement": "inhibition of binding of the del 15-263 polypeptide", "setting": "[5]; increasing MGYsrc, vole cell P100 membranes, Fig. 6", "result": "80-90%"},
      {"measurement": "Ki", "setting": "[5]; read-out: Ki for membrane binding of del 15-263, vole P100 membranes, Fig. 7", "result": 35, "unit": "µM"}
    ]},
    {"substance": "GQ1WTTPLY [myristylated gag peptide, reference compound]", "values": [
      {"measurement": "effect on the binding of kin-src", "setting": "[2]; data not shown", "result": "did not have a significant effect"}
    ]},
    {"substance": "pp60v-src: protein product of the v-src gene of Rous sarcoma virus; NH2 terminus M G S S K S K P K D P S Q R", "values": [
      {"measurement": "Percent association with cell fraction P1", "setting": "NIH3T3 cells [6]; clone 1", "result": 43, "unit": "%"},
      {"measurement": "Percent association with cell fraction P100", "setting": "NIH3T3 cells [6]; clone 1", "result": 47, "unit": "%"},
      {"measurement": "Percent association with cell fraction P1", "setting": "NIH3T3 cells [6]; clone 2", "result": 32, "unit": "%"},
      {"measurement": "Percent association with cell fraction P100", "setting": "NIH3T3 cells [6]; clone 2", "result": 61, "unit": "%"},
      {"measurement": "Percent association with cell fraction P1", "setting": "NIH3T3 cells [6]; clone 3", "result": 17, "unit": "%"},
      {"measurement": "Percent association with cell fraction P100", "setting": "NIH3T3 cells [6]; clone 3", "result": 67, "unit": "%"},
      {"measurement": "Percent association with cell fraction P1", "setting": "NIH3T3 cells [6]; clone 4", "result": 34, "unit": "%"},
      {"measurement": "Percent association with cell fraction P100", "setting": "NIH3T3 cells [6]; clone 4", "result": 57, "unit": "%"},
      {"measurement": "polypeptide membrane associated in vivo", "setting": "NIH3T3 cells [6]; hypotonic lysis and differential centrifugation, Table III", "result": "80-90%"},
      {"measurement": "subcellular localization in vivo", "setting": "NIH3T3 cells [6]; indirect immunofluorescence and cellular fractionation", "result": "punctate membrane staining"},
      {"measurement": "competition of radiolabeled kin-src binding by polypeptide", "setting": "[2]; equimolar or submolar concentrations of in vitro translated polypeptide, data not shown", "result": "readily com- peted"},
      {"measurement": "morphology of expressing cells", "setting": "NIH3T3 cells [7]; G418-resistant clonal populations, phase contrast, Fig. 3", "result": "fully transformed"},
      {"measurement": "growth in soft agar", "setting": "NIH3T3 cells [7]; G418-resistant clones, Table III prints + for all four clones of each", "result": "capable of growth in soft agar"},
      {"measurement": "ratio of src protein in the pellet fraction +Mbs/-Mbs", "setting": "[1]; 1T membranes (P100), 30 min at 20°C, average of four experiments, Fig. 1", "result": 3.2}
    ]},
    {"substance": "v-src N9: mutant of v-src in which lysine 9 has been converted to asparagine", "values": [
      {"measurement": "Relative incorporation [3H]myristate/[35S]methionine", "setting": "myristyl transferase", "result": 0.98},
      {"measurement": "decrease in membrane-binding capacity versus wild type", "setting": "[1]", "result": 45, "unit": "%"}
    ]},
    {"substance": "GSSKSKPKDPSY [GYsrc]", "values": [
      {"measurement": "inhibition of kin-src membrane binding", "setting": "[2]; [8]", "result": "10-20%"},
      {"measurement": "inhibition of pp60v-src membrane binding", "setting": "[4]; [8]", "result": "10-20%"}
    ]}
  ]
}
